Screening results deposited in PubChem by several laboratories.
T cruzi inh: inhibitors of intracellular T. cruzi growth, primary screen, luminescence, NIH3T3 host cells; T. cruzi beta-gal in NIH3T3, 90 h; inhibition, % (test concentration not listed); 300,000 tested, 1.4% active; AID 1885, 2009;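 active means mean inhibition across valid replicates above about 55%, limit read from the data; inconclusive means mean below that limit but half or more replicates reach it; inactive means mean below it, under half of replicates reach it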;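 further: signal also drops with host cell toxicity which is not excluded here; higher percent means less beta-gal luminescence so fewer parasites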
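Incubation – ≥90 h infection period, 3 h prior cell attachment · System – NIH/3T3 fibroblasts plus reporter T. cruzi · Doses – compound pinned at 50 nL/well, DMSO · Read-out basis – percent inhibition of parasite-derived β-gal signal · Signal – luminescent β-galactosidase signal after 60 min lysis · Also added – 5000 T. cruzi trypomastigotes/well · Medium – Low-serum DMEM with 2% FBS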
HSF-1 act: HSF-1 activators, primary screen, NIH3T3-HGL cells, MG132 stress, luminescence, single point; NIH3T3-HGL HSF-1 luciferase reporter, 8 h; 100% = twice DMSO control signal; activation, % at 9 µM; 300,000 tested, 1.7% active; AID 504408, 2011;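 active means mean replicate activation of at least 50% with a set share of replicates each reaching 50%; inconclusive means only one of those two conditions met; inactive means mean below 50% and too few replicates reaching it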
L major viab: Leishmania major promastigote growth inhibition, primary screen; inhibition, % at 10 µM; Leishmania major promastigotes, resazurin fluorescence viability; 200,000 tested, 9% active; AID 1063, 2008; in the data active means inhibition above about 50%;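 further: promastigotes grown with compound for 44 hours at 28 °C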
Hsp70 activator: Hsp70 transcriptional activators, primary screen, cell-based, HeLa, Hsp70 promoter luciferase, luminescence, 10 µM; activation, % at 10 µM; 200,000 tested, 0.04% active; HeLa Hsp70 promoter luciferase reporter; scaled: vehicle 0, proteasome-inhibitor control 100%;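 active means activation above the mean across all tested compounds plus 3 SD, cutoff set per campaign, cut at about 5.5% in these data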
HSF1 inh: HSF1 inhibitors in luciferase reporter cells, primary screen, cell-based, NIH3T3, luminescence; NIH3T3-HGL HSE-luciferase, MG132-induced, luminescence 8 h; hits give low values; activity change, negative = inhibition, % at 7.5 µM (by protocol); 300,000 tested, 0.77% active; AID 2098, 2009;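 active means more than half of replicate wells show activity change below -50%, luminescence cut by over half; inconclusive means some wells, but at most half, below -50%; inactive means no replicate well below -50%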;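 further: luciferase reports HSF-1 transcriptional activity via heat shock element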
Hits are given with their value. The sample as a whole holds a higher share of hits than the screen did.

O=[N+]([O-])c1cc(C(F)(F)F)cc([N+](=O)[O-])c1NCCCN1CCOCC1 was read as T cruzi inh inactive, L major viab inactive and Hsp70 activator inactive.
CC1CCCN(C(=O)COC(=O)c2cccc(NS(=O)(=O)c3ccccc3)c2)C1 (stereo not given) was read as T cruzi inh inactive, HSF-1 act inactive and HSF1 inh inactive.
For S=C(Nc1ccc(Cl)cc1)NC1CCCCC1 the results were T cruzi inh inactive, HSF-1 act inactive and HSF1 inh inactive.
c1ccc(-c2nc3ccccc3s2)nc1 was read as T cruzi inh inactive, HSF-1 act 58, L major viab inactive, Hsp70 activator inactive and HSF1 inh inactive.
Screening O=C(/C=C/Nc1ccc(F)c(Cl)c1)c1ccccc1 returned T cruzi inh inactive, HSF-1 act inactive and HSF1 inh inactive.
CC1CC(C)(C)NC(=S)N1CCC(=O)N1c2ccccc2CC1C (stereo not given) was read as T cruzi inh inactive, HSF-1 act inactive, L major viab inactive, Hsp70 activator inactive and HSF1 inh inactive.
For O=C(N/N=C/c1ccc([N+](=O)[O-])cc1)c1ccccc1OCc1ccccc1 the results were T cruzi inh inactive, HSF-1 act inconclusive and HSF1 inh inactive.
For Nc1nonc1-n1nnc(C(=O)N/N=C/c2cccnc2)c1CSC1=NCCS1 the results were T cruzi inh inactive, HSF-1 act 96 and HSF1 inh inactive.
`CN1CCN(c2cc(N3CCc4ccccc4C3)c(F)cc2[N+](=O)[O-])CC1` gave T cruzi inh inactive, HSF-1 act inactive, L major viab 76, Hsp70 activator inactive and HSF1 inh inactive.
`Cc1cc(C(=O)NNC(=O)c2cccs2)nn1C(C)(C)C` gave T cruzi inh inactive, HSF-1 act inactive and HSF1 inh inactive.
For O=C(CN1CCOCC1)NN=C(c1ccccc1)c1ccccc1 the results were T cruzi inh inactive, HSF-1 act inactive, L major viab inactive, Hsp70 activator inactive and HSF1 inh inactive.
`CC(=O)c1sc(N/N=C2\CC3CC2C(C)C3(C)C)nc1C` (stereo not given) gave T cruzi inh inactive, HSF-1 act inactive, L major viab 91.3, Hsp70 activator inactive and HSF1 inh inactive.
For CC(C)N(Cc1nc(-c2ccc(Cl)cc2)no1)Cc1nccn1C the results were T cruzi inh inactive, HSF-1 act inactive, L major viab inactive, Hsp70 activator inactive and HSF1 inh inactive.
`CC(CCc1ccccc1)NS(=O)(=O)c1ccccc1Cl` (stereo not given) gave T cruzi inh inactive, HSF-1 act inactive and HSF1 inh inactive.
Screening OC(COC1CCCCC1)CN1CCN(c2ccccc2)CC1 (stereo not given) returned T cruzi inh inactive, L major viab inactive and Hsp70 activator inactive.
CCOc1cccc(CNCCO)c1OCc1ccc(Cl)cc1Cl was read as T cruzi inh inactive, HSF-1 act inactive, L major viab inactive, Hsp70 activator inactive and HSF1 inh inactive.
`COC(=O)c1ccc(NC(=O)NC2CCCCC2)cc1` gave T cruzi inh inactive, HSF-1 act inactive, L major viab 52.2, Hsp70 activator inactive and HSF1 inh inactive.
COc1ccc(/C=N/NC(=O)c2cc(C34CC5CC(CC(C5)C3)C4)[nH]n2)cc1O was read as T cruzi inh inactive, HSF-1 act inactive, L major viab 89.5, Hsp70 activator inactive and HSF1 inh inactive.
`O=C1COc2ccc(OCc3ccc(F)cc3)cc21` gave T cruzi inh inactive, HSF-1 act 54, L major viab inactive, Hsp70 activator inactive and HSF1 inh inactive.
Screening CC(=O)Nc1ccc(NC(=O)c2nc(S(=O)(=O)Cc3ccccc3)ncc2Cl)cc1 returned T cruzi inh inactive, HSF-1 act inactive and HSF1 inh -94.
CCCNC(=O)c1cccc(COCC(F)(F)F)c1 was read as T cruzi inh inactive, HSF-1 act inactive, L major viab inactive, Hsp70 activator inactive and HSF1 inh -63.
Screening COc1ccc(C2=Nn3c(nnc3-c3ccc(OC)cc3)SC2)cc1 returned T cruzi inh inactive, HSF-1 act inactive, L major viab 61, Hsp70 activator inactive and HSF1 inh inactive.
Screening Cc1cccc(NC(=O)/C(C#N)=C\c2cn(CC(=O)O)c3ccccc23)c1 returned T cruzi inh inactive, HSF-1 act inactive, L major viab inactive, Hsp70 activator inactive and HSF1 inh inactive.
`O=C(CCc1ccc(S(=O)(=O)NCc2ccccc2)cc1)NCc1ccc2c(c1)OCO2` gave T cruzi inh inactive, HSF-1 act inactive, L major viab inactive, Hsp70 activator inactive and HSF1 inh inactive.
`CN(C)/C=C/C(=O)c1ccc(-c2ccc(Cl)cc2Cl)o1` gave T cruzi inh inactive, HSF-1 act inactive, L major viab inactive, Hsp70 activator inactive and HSF1 inh inconclusive.
For Cc1c(CCCN)c2ccccc2n1Cc1ccccc1 the results were T cruzi inh inactive, HSF-1 act inactive, L major viab 92, Hsp70 activator inactive and HSF1 inh inactive.
For O=C1[C@H]2[C@@H](c3ccc(Cl)cc3)N3C(=O)N(c4cccc(F)c4)C(=O)[C@@]3(Cc3ccc(Cl)cc3)[C@H]2C(=O)N1C1CCCCC1 the results were T cruzi inh 61, HSF-1 act inactive and HSF1 inh inactive.
Screening CCCCC(=O)Nc1nc(C)c(-c2csc(Nc3cc(OC)ccc3OC)n2)s1 returned T cruzi inh inactive, HSF-1 act inactive, L major viab 73, Hsp70 activator inactive and HSF1 inh inactive.
For COc1ccccc1C(=O)N1N=C(c2ccc(NS(C)(=O)=O)cc2)CC1c1cccs1 (stereo not given) the results were T cruzi inh inactive, HSF-1 act 54.2 and HSF1 inh inactive.
Screening Cc1cc(C(=O)Nc2ccccc2)oc1C returned T cruzi inh inactive, HSF-1 act inactive, L major viab 56, Hsp70 activator inactive and HSF1 inh inactive.
For COc1cccc(C(C(=O)NCC2CCCO2)N(C(=O)Cn2nnc3ccccc32)c2ccccc2C(C)=O)c1OC (stereo not given) the results were T cruzi inh inactive, HSF-1 act inactive and HSF1 inh inactive.
Screening CCCn1c(NCc2ccc3c(c2)OCO3)nc2ccccc21 returned T cruzi inh inactive, HSF-1 act inactive, L major viab 82.1, Hsp70 activator inactive and HSF1 inh inactive.
COc1ccc(-c2cc(C3CCN(C(=O)OC(C)(C)C)CC3)[nH]n2)cc1 was read as T cruzi inh inactive, HSF-1 act inactive, L major viab inactive, Hsp70 activator inactive and HSF1 inh inactive.
For O=C(Nc1ccccc1C(=O)OCC(=O)c1c[nH]c2ccccc12)c1ccco1 the results were T cruzi inh inactive, HSF-1 act 104.9, L major viab inactive, Hsp70 activator inactive and HSF1 inh inactive.
